The inhibition is the percentage by which the read-out fell short of the control. A word on the NOAEL: it is the highest tested level that showed no adverse finding. For orientation: pEC50 means the EC50 on a negative log10 scale, so that one unit is a factor of ten. A low value points to a large EC50.

pEC50: −log10 of the molar value. Calls of active or inactive are those of the source. The calls are words filed in the database; no cut-off is given here. A value given as a limit tells only on which side of the number the result lay.

For data set [1], the species on record is Danio rerio. Nature of the data set: Toxicity in Zebrafish embryo assessed as induction of changes in brain region at 1 uM. Format: organism-based. The following applies: in vivo. The method in brief: (§1)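 Embryos at 1 dpf dechorionated with 0.5 mg/ml pronase E and washed in E3. Exposed 6 per well to compound serially diluted in E3 with a final 0.1% DMSO, at 28.5 °C until 5 dpf. Embryos then washed, anaesthetised with 0.008% tricaine and scored blind for body shape, somites, notochord, tail, intestine, fins, brain, jaws, heart, liver and swim bladder. Phenobarbital (3 mM) served as positive control.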

The species named for data set [2] is Danio rerio. The data set is described as follows: Hepatotoxicity in Zebrafish embryo at 1 to 3 uM incubated at 28 degC until 7 days post fertilization. Format: organism-based. The note with it: in vivo, 168 h. The method in brief:
(§2)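 Larvae at 4 dpf exposed in 24-well plates, 6 per well in 0.1% DMSO, to final 1, 3, 10 and 30 concentrations, incubated at 28 °C until 7 dpf. Washed in E3 and anaesthetised with tricaine. Images scored for liver size, liver degeneration and yolk sac retention as percentages. Amiodarone served as positive control.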

For data set [3], the species on record is Danio rerio. Nature of the data set: Toxicity in Zebrafish embryo assessed as induction of changes in heart region at 1 uM. Format: organism-based. The note with it: in vivo. The method in brief: as §1
For data set [4], the species on record is Danio rerio. The data set is described as follows: Toxicity in Zebrafish embryo assessed as induction of changes in notochords at 1 uM. Format: organism-based, Notochord. The following applies: in vivo. The method in brief: as §1
The target of data set [5] is 3',5'-cyclic-AMP phosphodiesterase 4B (Homo sapiens) (UniProt Q07343). The data set is described as follows: Inhibition of recombinant His-tagged PDE4B1 (unknown origin) expressed in Sf9 cells at 30 uM pre-incubated for 15 mins before cAMP substrate addition by luminescence assay. The method in brief:
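PDE4B1 purified in house (10 ng) pre-incubated 15 min with compound or DMSO vehicle. cAMP substrate ([…]) added for 1 h, then reaction stopped and detection reagent applied 10 min in the dark. Luminescence (RLU) read. % inhibition = (RLU vehicle − RLU inhibitor)/RLU vehicle × 100.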

The species named for data set [6] is Danio rerio. Nature of the data set: Toxicity in Zebrafish embryo assessed as induction of changes in intestine region at 1 uM. Format: organism-based. The following applies: in vivo. The method in brief: as §1
The species entered for data set [7] is Danio rerio. Nature of the data set: Toxicity in Zebrafish embryo assessed as induction of changes in upper jaw region at 1 uM. Format: organism-based. The following applies: in vivo. The method in brief:
as §1

Data set [8] is filed under the species Danio rerio. Nature of the data set: Toxicity in Zebrafish embryo assessed as induction of changes in tail region at 1 uM. The data set is classed as organism-based. The following applies: in vivo. The method in brief:
as §1

For data set [9], the species on record is Danio rerio. Nature of the data set: Toxicity in Zebrafish embryo assessed as induction of changes in swim bladder region at 1 uM. The data set is classed as organism-based. The note with it: in vivo. The method in brief: as §1
The species entered for data set [10] is Danio rerio. The data set is described as follows: Toxicity in Zebrafish embryo at 1 to 30 uM. The data set is classed as organism-based. The following applies: in vivo. The method in brief: as §1
The species named for data set [11] is Danio rerio. Nature of the data set: Teratogenicity in Zebrafish embryo incubated at 28.5 degC until 5 days post fertilization. Format: ADME, organism-based. The note with it: in vivo, 120 h. The method in brief: as §1
The species named for data set [12] is Danio rerio. Nature of the data set: Toxicity in Zebrafish embryo assessed as induction of changes in body shape at 1 uM. Format: organism-based. The note with it: in vivo. The method in brief: as §1
Data set [13] is filed under the species Danio rerio. The data set is described as follows: Toxicity in Zebrafish embryo assessed as induction of changes in somites at 1 uM. Format: organism-based. The following applies: in vivo. The method in brief:
as §1

The species named for data set [14] is Danio rerio. Nature of the data set: Toxicity in Zebrafish embryo assessed as induction of changes in liver region at 1 uM. The following applies: in vivo. The data set is classed as organism-based. The method in brief:
as §1

The species named for data set [15] is Danio rerio. Nature of the data set: Induction of apoptosis in Zebrafish embryo at 1 to 10 uM incubated for 24 to 48 hrs by acridine orange based fluorescence microscopy. The data set is classed as functional, organism-based. The method in brief:
(§3)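 Embryos dechorionated by hand at 24 hpf, 6 per well in two sets, in 0.1% DMSO. Compound added from serially diluted working stocks, kept at 28 °C for 24 h and 48 h. Washed three times in E3, stained 30 min with acridine orange ([…]) in E3, rinsed twice, then examined for apoptosis.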

Data set [16] is filed under the species Danio rerio. The data set is described as follows: Toxicity in Zebrafish embryo assessed as induction of changes in fins region at 1 uM. The following applies: in vivo. Format: organism-based. The method in brief: as §1
For data set [17], the species on record is Danio rerio. The data set is described as follows: Teratogenicity in Zebrafish embryo assessed as induction of morphological deformities at lower jaw at 1 uM incubated at 28.5 degC until 5 days post fertilization. The data set is classed as organism-based. The following applies: in vivo, 120 h. The method in brief:
as §1

The nature of data set [18]: Therapeutic index, ratio of NOAEL in Zebrafish embryos to apoptotic EC50 in Zebrafish embryos. Format: organism-based, Danio rerio. The note with it: read-out: TI.
The species entered for data set [19] is Danio rerio. Nature of the data set: Hepatotoxicity in Zebrafish embryo at 28 degC until 7 days post fertilization. The data set is classed as organism-based. The following applies: in vivo, 168 h. The method in brief:
as §2

The species named for data set [20] is Danio rerio. Nature of the data set: Toxicity in Zebrafish embryo assessed as induction of changes in lower jaw region at 1 uM. The note with it: in vivo. Format: organism-based. The method in brief: as §1
The species entered for data set [21] is Danio rerio. The data set is described as follows: Hepatotoxicity in Zebrafish embryo at 10 to 30 uM incubated at 28 degC until 7 days post fertilization. Format: organism-based. The following applies: in vivo, 168 h. The method in brief:
as §2

For data set [22], the species on record is Danio rerio. Nature of the data set: Induction of apoptosis in Zebrafish embryo incubated for 24 to 48 hrs by acridine orange based fluorescence microscopy. The data set is classed as functional, organism-based. The method in brief: as §3
The species entered for data set [23] is Danio rerio. Nature of the data set: Teratogenicity in Zebrafish embryo at 1 to 30 uM incubated at 28.5 degC until 5 days post fertilization. Format: ADME, organism-based. The note with it: in vivo, 120 h. The method in brief: as §1
The species entered for data set [24] is Danio rerio. Nature of the data set: Hepatotoxicity in Zebrafish embryo at 30 uM incubated at 28 degC until 7 days post fertilization. The data set is classed as organism-based. The note with it: in vivo, 168 h. The method in brief: as §2
Data set [25] is filed under the species Danio rerio. The data set is described as follows: Induction of apoptosis in Zebrafish embryo at 3 to 30 uM incubated for 24 to 48 hrs by acridine orange based fluorescence microscopy. Format: functional, organism-based. The method in brief:
as §3

The species named for data set [26] is Danio rerio. The data set is described as follows: Induction of apoptosis in Zebrafish embryo at 1 uM incubated for 24 to 48 hrs by acridine orange based fluorescence microscopy. Format: functional, organism-based. The method in brief:
as §3

The species named for data set [27] is Danio rerio. Nature of the data set: Hepatotoxicity in Zebrafish embryo at 1 to 10 uM incubated at 28 degC until 7 days post fertilization. The following applies: in vivo, 168 h. Format: organism-based. The method in brief: as §2

Chain of 3',5'-cyclic-AMP phosphodiesterase 4B (Homo sapiens) (Q07343 whole entry): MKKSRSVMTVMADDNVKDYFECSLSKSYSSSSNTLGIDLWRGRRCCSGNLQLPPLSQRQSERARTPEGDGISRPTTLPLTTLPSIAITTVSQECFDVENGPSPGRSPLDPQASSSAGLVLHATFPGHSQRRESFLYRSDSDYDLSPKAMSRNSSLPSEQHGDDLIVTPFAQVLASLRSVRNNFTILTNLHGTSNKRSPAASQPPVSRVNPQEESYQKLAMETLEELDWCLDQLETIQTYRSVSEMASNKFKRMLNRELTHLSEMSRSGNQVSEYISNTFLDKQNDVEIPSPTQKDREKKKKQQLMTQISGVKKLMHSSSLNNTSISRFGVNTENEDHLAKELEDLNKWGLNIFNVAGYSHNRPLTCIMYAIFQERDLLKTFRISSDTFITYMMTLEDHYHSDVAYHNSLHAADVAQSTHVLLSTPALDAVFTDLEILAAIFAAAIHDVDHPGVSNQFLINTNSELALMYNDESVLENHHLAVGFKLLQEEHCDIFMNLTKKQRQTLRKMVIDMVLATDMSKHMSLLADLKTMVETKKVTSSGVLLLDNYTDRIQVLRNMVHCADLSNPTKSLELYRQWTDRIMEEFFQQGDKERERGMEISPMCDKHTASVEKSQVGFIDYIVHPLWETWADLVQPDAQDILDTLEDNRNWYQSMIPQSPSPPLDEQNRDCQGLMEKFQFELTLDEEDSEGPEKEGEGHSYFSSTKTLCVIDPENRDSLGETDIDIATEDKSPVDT

As to `CCOC(=O)c1ccsc1-n1c(-c2ccccc2)cc2nc3ccccc3nc21`, the Activity entry in data set [1] is on record as “Toxic”; in [2] it was “Non-toxic”; in data set [3], “Non-toxic”; in data set [4], “Non-toxic”; in data set [6] it was “Toxic”; in [7] it was “Toxic”. The Activity result in data set [8] was “Non-toxic”; in data set [9] it was “Toxic”; in [12], “Non-toxic”; in data set [13] it was “Toxic”; in data set [14], “Toxic”; in data set [16], “Non-toxic”. The results for the Activity entry in data set [17], in data set [20] and in data set [21] were “Non-toxic”, “Toxic” and “Toxic”, respectively. The inhibition in [5] is 85%. In [10], the MTC came out at 1 µM. The NOAEL in data set [10] was less than 1 µM; in data set [11], 1 µM; in [19], 3 µM. For the same compound, the outcome in data set [15] was Active. In addition, in [18], the selectivity ratio turned out to be 0.31. Also, the negative logarithm of the EC50 (pEC50) in data set [22] is 5.49.

Turning to `CCOC(=O)c1c(-c2ccccc2)csc1-n1c(-c2ccc(C)cc2)cc2nc3ccccc3nc21`, the Activity entry in [1], in data set [3], in data set [4], in data set [23], in data set [6] and in data set [7] was “Non-toxic” in each case. Also, the Activity result in [8] is “Non-toxic”; in data set [9] it was “Non-toxic”; in [12], “Non-toxic”; in data set [24] it was “Toxic”; in data set [13], “Non-toxic”; in data set [14], “Non-toxic”. Moreover, the Activity result is “Non-toxic” in [16], “Non-toxic” in [27] and “Toxic” in data set [20]. Also, the inhibition in data set [5] amounted to 78%. This compound gave an MTC in data set [10] of 1 µM. Besides, the no-observed-adverse-effect level (NOAEL) in data set [10] came out at 3 µM; in [11], 3 µM; in [19], 10 µM. The result in [25] was Active. In addition, in data set [26], the result was inactive. Also, in [18], the selectivity ratio is 1.64. Besides, the pEC50 in data set [22] was 5.74.

The values above are taken from ChEMBL document CHEMBL3351467, “Ligand-free Pd-catalyzed C-N cross-coupling/cyclization strategy: an unprecedented access to 1-thienyl pyrroloquinoxalines for the new approach towards apoptosis” (Eur J Med Chem, 2014).
